Laboratory results as given in ChEMBL document CHEMBL3792275 (Bioorg Med Chem Lett, 2016).
pIC50: −log10 of the molar value. Calls of active or inactive are those of the source. The calls are words filed in the database; no cut-off is given here.

Experiments:
[1] = Apparent volume of distribution in Sprague-Dawley rat at 10 mg/kg, iv after 15 mins to 24 hrs by LC-MS/MS method; format: ADME, organism-based; details: in vivo, read-out: Vz (converted)
Outline: (§1)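 Sprague-Dawley rats were dosed at 10 mg/kg, either intravenously or orally. AUC0-24h, AUC0-∞, Vz, t1/2z and CLz were derived for each route.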

[2] = Oral bioavailability in Sprague-Dawley rat at 10 mg/kg by LC-MS/MS method; format: ADME, organism-based; details: in vivo
[3] = AUC (0 to 24 hrs) in Sprague-Dawley rat at 10 mg/kg, iv by LC-MS/MS method; format: ADME, organism-based; parameters: time < 24 hr, dose 10 mg/kg, route intravenous; details: in vivo
[4] = Apparent clearance in Sprague-Dawley rat at 10 mg/kg, iv after 15 mins to 24 hrs by LC-MS/MS method; format: ADME, organism-based; details: in vivo, read-out: CL(app) (converted); outline: as §1
[5] = Terminal half life in Sprague-Dawley rat at 10 mg/kg, iv by LC-MS/MS method; format: ADME, organism-based; details: in vivo, read-out: beta t1/2 (converted); outline: as §1
[6] = AUC (0 to infinity) in Sprague-Dawley rat at 10 mg/kg, iv after 15 mins to 24 hrs by LC-MS/MS method; format: ADME, organism-based; parameters: dose 10 mg/kg, time infinity, route intravenous; details: in vivo
[7] = Lipid-water partition coefficient, logP of compound; format: physicochemical
[8] = biological target: MMP-2/MMP-9 (Homo sapiens) (UniProt P08253+P14780); assay: Selectivity ratio of IC50 for human recombinant MMP9 to IC50 for human recombinant MMP2
Outline: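 IC50 values against MMP-2 and MMP-9 were each measured by a fluorimetric enzyme assay, with a reference inhibitor run alongside as positive control. The selectivity ratio is the MMP-9 IC50 divided by the MMP-2 IC50.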

[9] = biological target: 72 kDa type IV collagenase (Homo sapiens, UniProt P08253); assay: Inhibition of human recombinant MMP2 using Mca-Pro-Leu-Gly-Leu-Dpa-Ala-Arg-NH2 as substrate preincubated for 60 mins followed by substrate addition by fluorimetric analysis
[10] = biological target: Matrix metalloproteinase-9 (Homo sapiens, UniProt P14780); assay: Inhibition of human recombinant MMP9 using Mca-Pro-Leu-Gly-Leu-Dpa-Ala-Arg-NH2 as substrate preincubated for 60 mins followed by substrate addition by fluorimetric analysis
[11] = system: HEY; assay: Antiinvasive activity in human HEY cells assessed as reduction in number of cells invading matrigel membrane after 24 hrs by crystal violet staining-based Transwell assay; format: functional, cell-based
Outline: (§2)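 Human ovarian cancer HEY cells were tested in a matrigel-based Transwell invasion assay, with cells invading the matrigel membrane and migrating from the upper to the lower chamber. Treatment was at 12.5, 25 and 50 µM for 24 h, with a DMSO control. Cells per view were counted after crystal violet staining. Treated groups were compared with control by t test.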

[12] = system: HEY; assay: Cytotoxicity against human HEY cells at 6.25 to 100 uM after 48 hrs by MTT assay relative to control; format: cell-based
Outline: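 HEY cell viability was measured by MTT assay after exposure to 6.25–100 µM, with DMSO as control. Medium was checked by microscope for solid particles.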

[13] = Terminal half life in Sprague-Dawley rat at 10 mg/kg, po by LC-MS/MS method; format: ADME, organism-based; details: in vivo, read-out: beta t1/2 (converted); outline: as §1
[14] = AUC (0 to infinity) in Sprague-Dawley rat at 10 mg/kg, po after 15 mins to 24 hrs by LC-MS/MS method; format: ADME, organism-based; parameters: dose 10 mg/kg, route oral, time infinity; details: in vivo
[15] = system: Rattus norvegicus; assay: Apparent volume of distribution in Sprague-Dawley rat at 10 mg/kg, po after 15 mins to 24 hrs by LC-MS/MS method; format: ADME, organism-based; details: in vivo; outline: as §1
[16] = AUC (0 to 24 hrs) in Sprague-Dawley rat at 10 mg/kg, po by LC-MS/MS method; format: ADME, organism-based; parameters: dose 10 mg/kg, time < 24 hr, route oral; details: in vivo
[17] = system: HEY; assay: Antimigratory activity in human HEY cells at 50 uM after 24 hrs by crystal violet staining-based Transwell assay; format: functional; outline: as §2
[18] = Apparent clearance in Sprague-Dawley rat at 10 mg/kg, po after 15 mins to 24 hrs by LC-MS/MS method; format: ADME, organism-based; details: in vivo, read-out: CL(app) (converted); outline: as §1
[19] = system: HEY; assay: Antimigratory activity in human HEY cells after 24 hrs by crystal violet staining-based Transwell assay; format: functional, cell-based; outline: as §2
[20] = system: HEY; assay: Antiinvasive activity in human HEY cells assessed as reduction in number of cells invading matrigel membrane at 50 uM after 24 hrs by crystal violet staining-based Transwell assay; format: functional; parameters: scale not given: the % may be the effect or the level left; outline: as §2

72 kDa type IV collagenase, sequence (P08253 whole entry): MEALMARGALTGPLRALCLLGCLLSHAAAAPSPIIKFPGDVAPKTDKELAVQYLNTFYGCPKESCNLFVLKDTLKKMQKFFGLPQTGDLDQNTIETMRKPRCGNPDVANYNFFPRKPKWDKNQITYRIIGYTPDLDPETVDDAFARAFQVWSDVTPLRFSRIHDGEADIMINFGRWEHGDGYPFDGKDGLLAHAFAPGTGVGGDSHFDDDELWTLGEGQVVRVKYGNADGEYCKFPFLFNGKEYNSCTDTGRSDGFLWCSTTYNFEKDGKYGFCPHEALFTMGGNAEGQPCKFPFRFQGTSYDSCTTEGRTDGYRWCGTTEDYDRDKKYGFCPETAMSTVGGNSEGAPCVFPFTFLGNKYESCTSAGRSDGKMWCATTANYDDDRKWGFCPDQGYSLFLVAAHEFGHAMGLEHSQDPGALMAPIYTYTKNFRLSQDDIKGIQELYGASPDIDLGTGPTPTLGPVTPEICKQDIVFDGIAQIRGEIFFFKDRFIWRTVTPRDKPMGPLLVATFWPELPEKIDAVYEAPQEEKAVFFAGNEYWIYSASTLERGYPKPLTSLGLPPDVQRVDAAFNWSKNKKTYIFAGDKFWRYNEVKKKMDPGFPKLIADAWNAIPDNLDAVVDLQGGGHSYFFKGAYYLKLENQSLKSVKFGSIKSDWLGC
Matrix metalloproteinase-9, sequence (P14780 whole entry): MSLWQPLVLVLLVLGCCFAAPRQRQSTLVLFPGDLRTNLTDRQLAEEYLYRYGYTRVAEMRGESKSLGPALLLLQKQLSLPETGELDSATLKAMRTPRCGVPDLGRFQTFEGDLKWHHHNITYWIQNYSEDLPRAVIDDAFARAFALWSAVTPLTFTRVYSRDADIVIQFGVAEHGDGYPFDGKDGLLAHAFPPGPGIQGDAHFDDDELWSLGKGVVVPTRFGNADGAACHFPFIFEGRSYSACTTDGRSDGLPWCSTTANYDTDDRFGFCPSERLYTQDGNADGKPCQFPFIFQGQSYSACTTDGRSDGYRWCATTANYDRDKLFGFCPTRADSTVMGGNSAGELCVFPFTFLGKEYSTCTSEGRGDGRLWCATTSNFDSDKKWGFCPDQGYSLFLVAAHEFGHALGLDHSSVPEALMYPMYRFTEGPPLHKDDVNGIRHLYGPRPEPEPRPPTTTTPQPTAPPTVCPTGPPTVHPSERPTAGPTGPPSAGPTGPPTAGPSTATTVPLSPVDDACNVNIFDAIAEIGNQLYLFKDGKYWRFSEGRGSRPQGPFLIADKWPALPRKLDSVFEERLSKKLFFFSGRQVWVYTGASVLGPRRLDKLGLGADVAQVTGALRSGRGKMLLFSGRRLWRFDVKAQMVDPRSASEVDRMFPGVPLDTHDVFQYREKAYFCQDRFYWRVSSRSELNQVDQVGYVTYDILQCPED

Structure (SMILES) | Ratio IC50 [8] | pIC50 [9] | pIC50 [10] | other results
CNC(=O)[C@H](Cc1c[nH]c2ccccc12)NC(=O)[C@@H](CC(=O)NO)CC(C)C [ILOMASTAT] |  |  |  | Vd [1]: 1.43 L/kg; bioavailability [2]: 0%; AUC(0-t) at 24 h [3]: 2510 ng·h/mL; clearance [4]: 66.5 mL/min/kg; half-life [5]: 15 min; AUC(0-inf) [6]: 2510 ng·h/mL; logP [7]: 1.04
CNC(=O)[C@H](Cc1c[nH]c2ccccc12)NC(=O)[C@@H](CC(=O)Nc1ccc(C(=O)c2ccccc2)cc1N)CC(C)C | inactive | < 5.00 | < 5.00 | 
CNC(=O)[C@H](Cc1c[nH]c2ccccc12)NC(=O)[C@@H](CC(=O)Nc1ccc(C(F)(F)F)cc1N)CC(C)C | inactive | < 5.00 | < 5.00 | 
CNC(=O)[C@H](Cc1c[nH]c2ccccc12)NC(=O)[C@@H](CC(=O)Nc1cccc(N)c1)CC(C)C | 6.59 | 8.69 | 7.87 | 
CNC(=O)[C@H](Cc1c[nH]c2ccccc12)NC(=O)[C@@H](CC(=O)Nc1ccccc1N)CC(C)C | 8310 | 9.72 | 5.80 | Activity [11]: Dose-dependent effect; Vd [1]: 35.8 L/kg; bioavailability [2]: 4%; Activity [12]: Non-toxic; AUC(0-t) at 24 h [3]: 3070 ng·h/mL; clearance [4]: 52.2 mL/min/kg; half-life [13]: 338 min; AUC(0-inf) [14]: 140 ng·h/mL; half-life [5]: 473 min; AUC(0-inf) [6]: 3210 ng·h/mL; Vz [15]: 579.41 L/kg; AUC(0-t) at 24 h [16]: 36.2 ng·h/mL; Activity [17]: 84.6%; CL/F [18]: 1190 mL/min/kg; Activity [19]: Dose-dependent effect; Activity [20]: 84.6%; logP [7]: 1.91
CNC(=O)[C@H](Cc1c[nH]c2ccccc12)NC(=O)[C@@H](CC(=O)Nc1ccccc1NC(C)=O)CC(C)C | inactive | < 5.00 | 6.81 | 
CNC(=O)[C@H](Cc1c[nH]c2ccccc12)NC(=O)[C@@H](CC(=O)Nc1ccc(Br)cc1N)CC(C)C | 1.25 | 7.66 | 7.56 | 
CNC(=O)[C@H](Cc1c[nH]c2ccccc12)NC(=O)[C@@H](CC(=O)Nc1ccc(C)cc1N)CC(C)C | inactive | < 5.00 | 5.14 | 
CNC(=O)[C@H](Cc1c[nH]c2ccccc12)NC(=O)[C@@H](CC(=O)Nc1ccc(F)cc1N)CC(C)C | 3.52 | 8.66 | 8.11 | 
